We go through twelve compounds from PubChem BioAssay.

Assay [1] can be described thus: inhibitors of TNFa-induced NFkB p65 translocation, primary screen, imaging, HUVEC, MLSMR starter and 10KST1 sets (AID 438;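 active = inhibition above 20% together with a positive visual image hit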;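 also: compound added about 3h40 before a 20 min TNFalpha stimulation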;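 as to inhibition: signal is the nuclear over cytoplasmic p65 intensity ratio per well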). To be noted: HUVEC TNFa-induced p65 nuclear translocation; cell count: measured here: nuclei count (cytotoxicity indicator), at 2.08 µM; inhibition: at 2 µM, stronger effect = higher value, 0% TNFa-plus-vehicle, 100% no-TNFa wells.
The nature of assay [2]: inhibitors of E-selectin induction by TNFa, primary screen, imaging, HUVEC, immunofluorescence, MLSMR starter and 10KST1 sets (AID 487;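 active = visually confirmed hit in the image check and inhibition above 20%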;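 as to inhibition: signal is fraction of cell area covered by stained E-selectin grains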;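 as to nuclei count: 100% = median nuclei count of all wells on the same plate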). The following applies: HUVEC TNFalpha-induced E-selectin immunofluorescence imaging, at 2 µM; inhibition: stronger effect = higher value; nuclei count: measured here: cell number, toxicity.
Assay [3] in a line: DUSP6 inhibitors restoring Erk phosphorylation by chemical complementation, primary imaging in DUSP6-transfected HeLa (AID 609;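 active = compounds giving at least 50% inhibition in the cell-based MKP-3 phosphatase rescue imaging test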;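 as to inhibition: phospho-Erk level distribution per well compared with pooled transfected vehicle control wells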). The following applies: HeLa MKP-3 transfected, phospho-Erk imaging KS statistic, at 10 µM, cells stimulated with TPA for 15 min.
For assay [4], the target named is Dual specificity protein phosphatase 6 (Homo sapiens) (UniProt Q16828). Described as above. To be noted: HeLa MKP-3 transfected, phospho-Erk imaging KS statistic; at 10 µM; stronger effect = higher value; cells stimulated with TPA for 15 min.
In assay [5] the target is Voltage-gated potassium channel subunit beta-2 (Rattus norvegicus) (UniProt P62483). Description: KvBeta enzyme negative modulators, primary screen, biochemical, NADPH fluorescence (AID 622;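 active = fluorescence slope higher than the sample average by over 3 SD, cut at about -0.22 in these data, passing the limit was not always enough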;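 also: slope of raw intensity against log time taken from 70 to 1610 s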). To be noted: recombinant KvBeta, 4-cyanobenzaldehyde reduction, at 10 µM, stronger effect = higher value.
Assay [6] shares this target. As to the kind of experiment: KvBeta positive modulators, primary screen, biochemical, NADPH fluorescence (AID 623;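 active = NADPH fluorescence slope more negative than the mean of all samples by about 3 SD, 99.7% confidence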;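 also: fluorescence intensity change per second fitted from 20 to 320 s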). The following applies: Recombinant KvBeta, NADPH fluorescence decrease slope, 10 min; at 10 µM; stronger effect = lower value.
In assay [7] the target is Alpha-2C adrenergic receptor (Homo sapiens) (UniProt P18825). As to the kind of experiment: modulators of alpha2C/GIRK thallium flux, primary screen, cell-based, HEK293 alpha2C/GIRK1/2 (AID 624;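 active = fluorescence slope after compound addition differing from the mean of all screened samples at 99.7% confidence, in either direction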;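 also: slope of fluorescence ratio to pre-addition baseline per second over 15 to 24 s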). To be noted: thallium flux BTC fluorescence, at 10 µM, actives lie on both sides.
Assay [8] is described as follows: inhibitors of larval lipid processing in zebrafish, primary screen, whole organism, PED6 fluorescence, gall bladder and intestine (AID 686;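 active = a full or partial loss of lipid-probe fluorescence in the fish gall bladder, intestine or both, judged by eye; inactive = no fluorescence loss, or compound toxic to the fish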;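 also: larvae 5 to 7 days old with five fish per well; signal comes from phospholipase A2 cleavage of quenched PED6 carried via bile; overnight exposure to compound and PED6 before scoring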). The following applies: Zebrafish larvae PED6 lipid processing, fluorescence scoring; screened at 20 µM (by protocol). In short, it runs like this:
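Doses: 20 µM single dose. Test system: live zebrafish larvae aged 5-7 days, whole organism. Quantity: five larvae per well. Measured by: By-eye fluorescence microscopy. Reagent: ingested quenched lipid PED6 at 100 nM. Read-out: visual per-well fluorescence inhibition score. Times: overnight exposure of larvae to compound plus PED6.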

Assay [9] can be described thus: inhibitors of Chlamydomonas gravitaxis, primary screen, whole organism, Chlamydomonas reinhardtii, WT vs cilia-less mutant, absorbance, 96-well (AID 463189).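 Also: 0% = wild type cc124 cells in DMSO and 100% = ciliumless bld1 mutant cells.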 To be noted: OD600 absorbance, 2 days, at 10 µM, stronger effect = higher value.
Setting [10] is: measured here: cell density z-score.
[11] abbreviates: measured here: nuclear c-Myc green intensity z-score.
[12] abbreviates: measured here: nuclear pErk red intensity z-score, stronger effect = higher value.

Calls of active or inactive are those of the source.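 The calls were made as follows, unless noted: active = inhibition at or above 50% relative to wild type and mutant plate controls; inactive = inhibition below 50%.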

Sequence of Alpha-2C adrenergic receptor (Homo sapiens) (P18825 whole entry, looked up): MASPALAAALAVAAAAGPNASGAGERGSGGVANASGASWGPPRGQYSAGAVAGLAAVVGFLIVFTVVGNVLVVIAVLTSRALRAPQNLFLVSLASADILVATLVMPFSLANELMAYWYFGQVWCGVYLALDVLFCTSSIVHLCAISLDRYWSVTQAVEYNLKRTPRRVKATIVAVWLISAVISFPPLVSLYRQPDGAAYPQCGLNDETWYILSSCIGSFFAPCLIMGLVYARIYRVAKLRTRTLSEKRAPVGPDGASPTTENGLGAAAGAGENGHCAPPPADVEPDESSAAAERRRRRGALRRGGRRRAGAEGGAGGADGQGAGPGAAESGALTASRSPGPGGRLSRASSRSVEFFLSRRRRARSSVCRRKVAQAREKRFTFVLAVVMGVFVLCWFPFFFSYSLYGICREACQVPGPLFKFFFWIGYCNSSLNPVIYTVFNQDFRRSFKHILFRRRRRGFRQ
Sequence of Voltage-gated potassium channel subunit beta-2 (Rattus norvegicus) (P62483 whole entry, looked up): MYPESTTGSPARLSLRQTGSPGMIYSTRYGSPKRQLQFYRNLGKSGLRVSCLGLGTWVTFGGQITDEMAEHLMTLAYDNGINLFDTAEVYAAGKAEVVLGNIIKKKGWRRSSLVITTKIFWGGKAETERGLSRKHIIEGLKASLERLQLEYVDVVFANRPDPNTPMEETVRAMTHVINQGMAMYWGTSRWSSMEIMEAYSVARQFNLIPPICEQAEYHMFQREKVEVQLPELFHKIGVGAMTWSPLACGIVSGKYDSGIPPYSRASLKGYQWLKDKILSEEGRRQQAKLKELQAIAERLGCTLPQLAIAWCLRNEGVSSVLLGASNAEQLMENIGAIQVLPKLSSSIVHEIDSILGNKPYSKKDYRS
Sequence of Dual specificity protein phosphatase 6 (Homo sapiens) (Q16828 whole entry, looked up): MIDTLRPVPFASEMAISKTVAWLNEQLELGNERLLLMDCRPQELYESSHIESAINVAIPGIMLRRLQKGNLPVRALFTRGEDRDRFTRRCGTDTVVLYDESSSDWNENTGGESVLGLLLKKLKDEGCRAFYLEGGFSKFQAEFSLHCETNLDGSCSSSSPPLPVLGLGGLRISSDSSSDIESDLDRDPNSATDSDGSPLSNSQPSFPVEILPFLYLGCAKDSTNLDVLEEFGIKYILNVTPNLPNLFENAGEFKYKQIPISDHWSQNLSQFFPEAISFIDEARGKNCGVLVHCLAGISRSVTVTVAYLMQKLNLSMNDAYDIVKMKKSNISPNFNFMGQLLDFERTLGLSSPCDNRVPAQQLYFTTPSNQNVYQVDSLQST

In general, inhibition refers to the drop in the measured response relative to a control, in per cent. In the case of `CC(=O)N=C(N)Sc1nc2ccccc2[nH]1`, the cell count in [1] came to 570. The inhibition was -2.8% (inactive) in [1], -55% (inactive) in assay [2], 22.1% (inactive) in assay [4] and 4.16% (inactive) in [9]. In [2], this compound had a nuclei count of 161%. In addition, the z-score in assay [3] (setting [10]) is -0.578; in assay [3] (setting [11]), 0.85; in assay [3] (setting [12]) it was 0.434. Also, the fluorescence slope in [5] is -0.462 (inactive). Besides, the NADPH fluorescence slope in [6] was -0.000171 (inactive). Besides, the slope in assay [7] is 0.00501 (inactive). In addition, the compound was classed as inactive in [8].
`CC(=O)N1CCC2(CC1)C(C#N)=C(N)Oc1n[nH]c(C(F)(F)F)c12`: the cell count in assay [1] is 509. The inhibition in assay [1] is -9.9% (inactive); in assay [2], -79.8% (inactive); in assay [4] it was -1.12% (inactive); in assay [9], 10.5% (inactive). The compound also gave a nuclei count in [2] of 156%. Besides, the z-score in [3] (setting [10]) was 1.26; in assay [3] (setting [11]), 0.347; in [3] (setting [12]), -0.954. The fluorescence slope in assay [5] is -0.349 (inactive). The NADPH fluorescence slope in assay [6] is -1.5e-05 (inactive). Further, the slope in assay [7] is 0.00543 (inactive). Besides, the compound was classed as inactive in assay [8].
In the case of `CC(=O)c1c(N)nc2n(c1=O)CCCCC2`, the cell count in assay [1] was 354. Moreover, the inhibition was -4.7% (inactive) in [1], -5.5% (inactive) in assay [2], 9.42% (inactive) in assay [4] and 24.2% (inactive) in assay [9]. In assay [2], this compound registered a nuclei count of 162%. The z-score came to 0.366 in assay [3] (setting [10]), 0.179 in assay [3] (setting [11]) and 0.934 in assay [3] (setting [12]). Further, the fluorescence slope in assay [5] is -0.392 (inactive). The NADPH fluorescence slope in assay [6] is -0.000138 (inactive). For the same compound, the slope in [7] is 0.0044 (inactive). Also, the call in assay [8] was inactive.
For the compound `O=C(O)CCSc1ccc2ccccc2n1`, the cell count in assay [1] is 502. In addition, the inhibition in [1] was 0.3% (inactive); in assay [2], -157% (inactive); in assay [4] it was 15.8% (inactive); in [9], 9.45% (inactive). This compound also displayed a nuclei count in assay [2] of 135%. The z-score in assay [3] (setting [10]) was 1.96; in assay [3] (setting [11]), -1.24; in assay [3] (setting [12]) it was -0.378. In addition, the fluorescence slope in assay [5] is -0.49 (inactive). Moreover, the NADPH fluorescence slope in assay [6] was -7.2e-05 (inactive). In addition, the slope in [7] was 0.00505 (inactive). Also, the compound was called inactive in [8].
For the compound `COc1ccccc1-c1nnc2sc(C3CCCCC3)nn12`, in [1], the cell count was 531. The inhibition is -12.5% (inactive) in assay [1], -318% (inactive) in assay [2], -0.674% (inactive) in assay [4] and 11.6% (inactive) in assay [9]. In assay [2], this compound yielded a nuclei count of 161%. The z-score is -0.671 in assay [3] (setting [10]), 0.45 in assay [3] (setting [11]) and 0.848 in assay [3] (setting [12]). In addition, in assay [5], the fluorescence slope is -0.405 (inactive). The NADPH fluorescence slope in [6] is -0.000298 (inactive). In [7], the slope is 0.00423 (inactive). The outcome in [8] is “active; no signal in intestine only”.
With `Cc1ccc(C)n1Cc1ccc(C(=O)O)cc1`, the cell count in assay [1] came to 645. Also, the inhibition was 1.9% (inactive) in assay [1], -32.8% (inactive) in assay [2], -6.86% (inactive) in [4] and -3.17% (inactive) in assay [9]. In assay [2], this compound displayed a nuclei count of 154%. Further, the values for the z-score in [3] (setting [10]), in assay [3] (setting [11]) and in assay [3] (setting [12]) were 1.01, 0.014 and -0.0334, respectively. Besides, in [5], the fluorescence slope is -0.401 (inactive). For the same compound, the NADPH fluorescence slope in [6] was -4.4e-05 (inactive). Further, the slope in [7] was 0.00514 (inactive). Moreover, in assay [8], the result was inactive.
On to `COC(=O)c1c(NC(=O)c2nn(C)cc2Cl)sc2c1CCCC2`, for which the cell count in [1] was determined as 650. The inhibition in [1] was 4.5% (inactive); in [2], -19.9% (inactive); in assay [4], 2.46% (inactive); in assay [9], 23.3% (inactive). Further, the nuclei count in [2] came out at 179%. The z-score in assay [3] (setting [10]) was -0.637; in assay [3] (setting [11]), -1.15; in assay [3] (setting [12]), 1.29. The fluorescence slope in assay [5] is -0.389 (inactive). Further, in [6], the NADPH fluorescence slope is -3.5e-05 (inactive). The slope in assay [7] was 0.00842 (inactive). Further, in [8], the outcome was inactive.
For `Cc1ccccc1C(=O)c1ccc2c(c1)n(C)c(=O)n2C`, in assay [1], the cell count is 547. The inhibition was -22.1% (inactive) in assay [1], -296% (inactive) in assay [2], 5.65% (inactive) in [4] and 0.416% (inactive) in [9]. Also, the nuclei count in assay [2] turned out to be 200%. Moreover, the z-score in [3] (setting [10]) was 1.43; in [3] (setting [11]) it was -1.34; in assay [3] (setting [12]) it was 1.32. Moreover, in assay [5], the fluorescence slope is -0.512 (inactive). For the same compound, the NADPH fluorescence slope in assay [6] is -5.8e-05 (inactive). Moreover, in [7], the slope is 0.00384 (inactive). Also, the outcome in assay [8] was inactive.
For the compound `C/C(CC1(O)C(=O)N(Cc2ccccc2)c2ccccc21)=N\O` (stereo unspecified), the cell count in assay [1] was 645. Besides, the inhibition was -11.4% (inactive) in assay [1], -28.2% (inactive) in [2], -7.79% (inactive) in assay [4] and -6.97% (inactive) in assay [9]. The compound also yielded a nuclei count in [2] of 182%. Besides, the figures for the z-score in [3] (setting [10]), in assay [3] (setting [11]) and in assay [3] (setting [12]) were -1.05, -1.05 and 1.51, respectively. The fluorescence slope in assay [5] is -0.464 (inactive). The NADPH fluorescence slope in [6] was -0.000206 (inactive). Further, the slope in assay [7] is 0.0275 (active). For the same compound, in [8], the result was inactive.
As to `COc1ccc(/C(O)=C2\C(=O)C(=O)N(CCN(C)C)C2c2cccc(OC)c2OC)cc1` (stereo unspecified), the cell count in [1] worked out at 614. Further, the inhibition is -5.4% (inactive) in [1], -56.5% (inactive) in assay [2], 9.61% (inactive) in assay [4] and -2.59% (inactive) in assay [9]. Moreover, the nuclei count in assay [2] is 192%. The values for the z-score in assay [3] (setting [10]), in assay [3] (setting [11]) and in assay [3] (setting [12]) were 0.97, 0.147 and -0.253, respectively. For the same compound, the fluorescence slope in assay [5] was -0.338 (inactive). Besides, the NADPH fluorescence slope in assay [6] was -2.9e-05 (inactive). Moreover, in [7], the slope was 0.00479 (inactive). The result in [8] was inactive.
For the compound `COc1ccc(C2C(C#N)=C(SC)NC3=C2C(=O)CC(C)(C)C3)cc1` (stereo unspecified), in assay [1], the cell count came to 369. The inhibition in assay [1] was -8.9% (inactive); in assay [2], -30.1% (inactive); in assay [4], -12.6% (inactive); in assay [9], 27.3% (inactive). Also, in [2], the nuclei count amounted to 156%. Further, the z-score is 1.03 in assay [3] (setting [10]), -0.788 in assay [3] (setting [11]) and 1.1 in assay [3] (setting [12]). For the same compound, in [5], the fluorescence slope was -0.411 (inactive). Also, the NADPH fluorescence slope in assay [6] was -9.7e-05 (inactive). Further, the slope in assay [7] is 0.00455 (inactive). The compound was called inactive in assay [8].
For the compound `NC(=O)CSc1nc(N)c2c3c(sc2n1)CCCCC3`, the cell count in assay [1] worked out at 620. The inhibition in assay [1] is -15.9% (inactive); in assay [2] it was 47.7% (inactive); in assay [4] it was -2.29% (inactive); in assay [9], 10.9% (inactive). In addition, the nuclei count in assay [2] is 164%. Further, the z-score is -1.12 in [3] (setting [10]), -0.0373 in assay [3] (setting [11]) and 0.273 in assay [3] (setting [12]). Further, the fluorescence slope in [5] is -0.362 (inactive). Also, the NADPH fluorescence slope in assay [6] was -6.1e-05 (inactive). Besides, the slope in assay [7] is 0.0046 (inactive). For the same compound, in assay [8], the compound was classed as inactive.
